# In ChEMBL document CHEMBL4513216, “Probing the Open Global Health Chemical Diversity Library for Multistage-Active Starting Points for Next-Generation Antimalarials” (ACS Infect Dis, 2020):
# Experiment: Toxicity liver stage against HepG2, at 10uM
# Type: cell-based
# Design: test concentration 10 uM, cell line HepG2-A16-CD81EGFP
# Conditions: human, HepG2-A16-CD81EGFP cells; read-out: INHIBITION
# How it was run: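 Uninfected HepG2-A16-CD81EGFP cells, 3 × 10^3 per well, 1536-well, plated on prespotted compound at 10 μM final, parasite-free screening media added to match infected plates; puromycin 10 μM positive, DMSO 0.5% negative; run in parallel with 48 h PbLuc assay at 37 °C, 5% CO2; viability by CellTiter-Glo luminescence, normalized to controls.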
row,SMILES,cytotoxicity at 10 µM
1,Cc1ccc(Oc2ncccc2C(=O)N(C)CCCN(C)C)cc1,1.73%
2,CC(=O)N1N=C(c2ccccc2)OC1C(=O)NCCN(C(C)C)C(C)C (stereo unspecified),0.238%
3,COCCNC(=O)Cn1ccc2cccc(OC)c21,-45.8%
4,O=C(Cn1ncc2c(c1=O)CCCC2)Nc1cccc2[nH]ccc12,3.16%
5,CC(C)N1CCc2ncn(C(C)C)c2C1C(=O)NCCN1CCCC1 (stereo unspecified),3.11%
6,CCOc1ncnc2c1CCN(S(=O)(=O)CC)CC2,3.79%
7,Cc1ccc(N2Cc3c(CN(C)C)nn(C)c3C2)nn1,2.47%
8,COc1cc(N2C[C@H]3OCC[C@H]3[C@H](C(=O)N3CCCC3)C2)ncn1,4.99%
9,Cn1cc(CN2CCC3(CC2)COC(COc2ccccn2)C3)cn1 (stereo unspecified),0.719%
10,CC(=O)NCC(=O)N1C[C@H](OCc2cccnc2)[C@H]2COC[C@H]21,-7.12%
11,O=C(NCc1cccc(F)c1)N1CCC2(CC(=O)N(c3ccsc3)C2)C1 (stereo unspecified),-10%
12,O=C(c1c(F)cccc1F)N1CCOCC1,5.33%
13,Nc1nccc(C2CCN(c3cnccn3)C2)n1 (stereo unspecified),1.43%
14,Cc1cccc(C)c1Nc1noc2c1CN(C(=O)c1ccn(C)n1)CC2,5.69%
15,Cc1noc(C)c1CCC(=O)NCC1(O)CCCN(c2ccccn2)C1 (stereo unspecified),-3.95%
16,Cc1cc(N2CCC(Cc3ncccn3)C2)ncn1 (stereo unspecified),0.146%
17,Cc1ccc(-c2nnc(CNC(=O)c3cccnc3)o2)cn1,-2.72%
18,Cc1noc(C)c1C(=O)N1CCCCC1c1cc(C)n2ccnc2n1 (stereo unspecified),15.8%
19,NCCn1nc(C2CCN(C(=O)Cc3ccccc3)C2)c2nccnc21 (stereo unspecified),-15.9%
20,CN1CC(c2cc(O)nc(NCc3ccccc3Cl)n2)CC1=O (stereo unspecified),-20.2%
21,CNC(=O)C1(c2cnccn2)CCCN1C(=O)c1ccccc1C (stereo unspecified),-16.5%
22,COCC(=O)Nc1ccc(N2CCC(OC)CC2)c(C(F)(F)F)c1,-0.0399%
23,COc1ccc(N(C)C(=O)C2CN(C)CCO2)cc1F (stereo unspecified),-41.8%

row,SMILES,cytotoxicity at 10 µM
1,Cn1ccnc1CN1CCCCC1c1nc(-c2ccccc2)no1 (stereo unspecified),-47.5%
2,O=C1CCCCN1CSc1nnnn1-c1ccc(Cl)cc1,-48.4%
3,Cn1ccc(CNC(=O)Nc2ccc(S(=O)(=O)C(F)F)cc2)c1,5.93%
4,CN(C)CCN(C)S(=O)(=O)CC1CCOCC1,-5.38%
5,CC(C)(C)c1ccc2c(c1)CCN2C(=O)c1ccc(=O)[nH]n1,2.87%
6,COC(C(=O)NCc1c(C)nc2cc(=O)[nH]n2c1C)c1ccccc1 (stereo unspecified),0.493%
7,CNC(=O)NCC(=O)Nc1ccccc1N1CCc2ccccc21,2.46%
8,Cn1cnc(S(=O)(=O)N2CCCc3c(F)cc(F)cc32)c1Cl,0.333%
9,Cc1nc(CN2CCCC2Cn2ccnc2C(C)C)nc2ccccc12 (stereo unspecified),-56.8%
10,CSc1ccccc1NC(=O)CCN1CCC(C(=O)N(C)C)CC1,6.47%
11,O=C(c1cc(-n2cccn2)ccn1)N1CCOc2ncccc21,-0.554%
12,Cc1csc(CN(CC2CCCO2)C(=O)c2cccnc2C)n1 (stereo unspecified),0.459%
13,COc1cccc(CC(=O)N2CCN(c3cccc(C)c3)C(C)C2)c1 (stereo unspecified),8.63%
14,CC(=O)NCCCSC1CCCN(c2ccccc2F)C1=O (stereo unspecified),-0.906%
15,Cc1cc(Br)oc1C(=O)N1CCCN(CC(N)=O)CC1,0.71%
16,O=C(NCCNc1ncccn1)c1cnc(-c2ccccc2)nc1,12.1%
17,COc1ccc(C(CNC(=O)c2cnc(C)cn2)N2CCOCC2)cc1 (stereo unspecified),3.04%
18,CCc1ncc2c(n1)CN(Cc1nnc(C(C)C)o1)CC2,-4.54%
19,CC(COc1ccccc1F)NC(=O)N[C@@H]1C=C[C@H](CO)C1 (stereo partly specified),3.53%
20,NC(=O)c1cccc(CN2CCOC(Cn3cccn3)C2)c1 (stereo unspecified),-2.69%
21,Cn1cc(CNc2ccc(CCN3CCC(C(N)=O)CC3)cc2)cn1,-6.21%
22,Cc1cnn(-c2cccc(N3CCCC3)n2)c1,-6.26%
23,O=C(CCc1cncc(F)c1)NS(=O)(=O)c1ccc(F)cc1F,-7.49%

row,SMILES,cytotoxicity at 10 µM
1,Cc1cc(CNc2ccc(C(F)(F)F)cc2)no1,-54%
2,Cc1nn(C)c(N2CCOCC2)c1CNC1CCCCNC1=O (stereo unspecified),5.84%
3,CCN(CC1CCOC1)C(=O)c1cn2ccc(C)cc2n1 (stereo unspecified),1%
4,CCN(CC1CCOC1)C(=O)c1ccn(-c2cc(C)ccc2OC)n1 (stereo unspecified),6.16%
5,CCN(CC)S(=O)(=O)c1ccc(CNc2cc(C)nc(C)n2)cc1,-5.83%
6,CN(C)C(CNCc1nc(-c2ccsc2)no1)c1cccs1 (stereo unspecified),16.3%
7,CS(=O)(=O)NCCCNCc1cc(F)ccc1Br,15.7%
8,OCC(O)CSCc1cn(-c2ccc(Cl)c(Cl)c2)nn1 (stereo unspecified),8.55%
9,O=S(=O)(C1CC1)N1CCCn2nnc(Cn3cccc3)c2C1,9.39%
10,O=S(=O)(c1cccs1)N1Cc2nc(COCC3CC3)oc2C1,-109%
11,Cc1nc(N2CCOCC2)nc2c1CCN(C(=O)C1(C#N)CC1)CC2,-117%
12,O=C([C@@H]1CCO[C@@H]2CCN(CC3CCOCC3)C[C@H]21)N1CCCC1,-114%
13,Cc1ncnc2c1CCN(S(=O)(=O)C1CC1)CC2,-108%
14,c1ccc(CNc2ncc(CN3CCCN4CCC[C@H]4C3)cn2)cc1,-9.53%
15,OCCCN1CCOC(c2ccc(F)cc2)C1 (stereo unspecified),-7.09%
16,COc1ccc(CN(C)c2ccc(-c3nccn3C)nn2)cc1OC,-3.32%
17,O=C(NCc1ccncc1)C1CN(c2nc3ccccc3s2)CCN1 (stereo unspecified),-105%
18,O=C(c1ccc(CN2CCCCC2)cc1)N1Cc2cnn(CCO)c2C1,12.6%
19,O=C(c1ccc(S(=O)(=O)NCCc2ccccn2)cc1)N1CCCC1,13.2%
20,CCCC(CNc1cc(C(C)C)nc2ccnn12)N(C)C (stereo unspecified),5.6%
21,O=C(O)[C@@H]1CN(CC(=O)N2CCCCC2)C[C@H]1c1ccc(F)cc1,-3.95%
22,CC(C)(N)c1cn(C2CCN(c3ncccc3Cl)CC2)nn1,-48%
23,COC1CCN(S(=O)(=O)N2CC(c3ccccc3)C(C)(C)C2)CC1 (stereo unspecified),3.64%

row,SMILES,cytotoxicity at 10 µM
1,CN(Cc1cc2cc(F)ccc2[nH]1)c1cc(C2CCCNC2)ncn1 (stereo unspecified),7.16%
2,O=C(c1cnc(Nc2ccccc2)nc1)N1CCC2(CCNCC2)CC1,-5.96%
3,CN(Cc1cnn(C)c1)Cc1nc(CCc2ccccc2)no1,-26.1%
4,CCN(CC)C(CNCc1ccc(C)o1)c1ccco1 (stereo unspecified),3.23%
5,Cc1cc2cccc(C(=O)N3CCOC4(CNCCOC4)C3)c2o1 (stereo unspecified),-2.21%
6,c1ccc(-n2cnnc2CCCN2CCOCC2)cc1,-1.16%
7,CC(C)N(C)CCC(=O)N1CCCC(c2ccc(C(=O)O)cc2)C1 (stereo unspecified),-4.1%
8,Cc1nc(CN2CCCCC2CCc2ccc(O)cc2)no1 (stereo unspecified),1.18%
9,COc1ccc(F)c(CN2CCCC3(CCN(C(=O)CSC)C3)C2)c1 (stereo unspecified),0.15%
10,COc1ccc(CCC(=O)N2CCNCC2C(=O)N2CCOCC2)cc1 (stereo unspecified),4.34%
11,CC(C)[C@@H]1CN(Cc2ccccc2C#N)C[C@H]1N(C)C,-18.7%
12,Cc1ccc(O)c(CN2CCn3nc(C(=O)N4CCCC4)cc3C2)n1,1.5%
13,O=C(Nc1cc(C(F)(F)F)c[nH]c1=O)N1CCCSCC1,-5.77%
14,Cc1nc(C)n(CC2CCCN2CC(=O)Nc2ccnn2C(C)C)n1 (stereo unspecified),-14%
15,CCc1[nH]ncc1C(=O)N1CCCN(Cc2cnn(C(C)C)c2)CC1,-12%
16,O=C(c1ccc2c(c1)OCO2)N1CCN(c2cnccn2)CC1,-7.1%
17,O=C(NCc1nn(-c2ccccc2)c2c1CCC2)NC1CC1,-9.14%
18,Cc1nn(C)c(C)c1C1CCCN1Cc1cccc(C(=O)N(C)C)c1 (stereo unspecified),-11.9%
19,CCN(CC1CCCO1)C(=O)Nc1cc(C(=O)OC)ccc1F (stereo unspecified),-4.77%
20,CCn1cnnc1CNC(=O)N(C)Cc1ccc2c(c1)OCCO2,-1.96%
21,CCn1cc(NC(=O)NCc2ccc(CN3CCOCC3)cc2)cn1,-6.63%
22,O=C(CCc1ccccn1)N1CCN(C(=O)CC2CCCCC2)CC1,-1.8%
23,O=C(Cc1ccc(-n2cccn2)cc1)N1CCCC(n2cccn2)C1 (stereo unspecified),4.6%

row,SMILES,cytotoxicity at 10 µM
1,O=C(Cc1ccc2c(c1)OCCO2)N1CCCC(n2ccnc2)C1 (stereo unspecified),3.8%
2,Cc1ccc(CN(CCCN2CCOCC2)Cc2cncn2C)o1,-40.3%
3,COc1ncc(CN(CCCN2CCOCC2)Cc2ccc(C)o2)cn1,-33%
4,Cc1ccc2c(n1)N(CC1CC1)CCN(C(=O)NC1CC1)C2,-3.09%
5,CCOCC1c2c(cnn2CC2CC2)CCN1Cc1nccs1 (stereo unspecified),85.9%
6,Cc1occc1C(=O)N1CCO[C@H]2[C@H](OCc3ccccn3)CC[C@@H]21,-104%
7,CC(C)NC(=O)N1CCN(CC2CC2)c2ncccc2C1,-108%
8,O=C(NCC1CC1)[C@H]1C[C@@H]2CCN(Cc3ccc4c(c3)OCO4)C[C@@H]2O1,-0.208%
9,CC(C)CN1CCC(c2nc3ccc(NC(C)C)cn3n2)CC1,1.13%
10,CN(C)C(=O)c1n[nH]c2c1CN(CC1CCC1)C2,-2.22%
11,CN(C)CCO[C@H]1CN(Cc2ccco2)[C@@H]2COC[C@H]12,-98.2%
12,COc1ccc(CNC(Cc2cccs2)c2nc(C)c(C)s2)cc1OC (stereo unspecified),-3.32%
13,O=C(Cc1cccs1)N1C[C@H]2CN(CC3CCCO3)CC[C@H]2C1 (stereo partly specified),4.96%
14,c1cncc(CN2Cc3nccn3CC(Cn3cccn3)C2)c1 (stereo unspecified),-102%
15,Fc1cnccc1CN1CCCC2(CCN(c3ncccn3)CC2)C1,-112%
16,O=C(NCc1cnc2n1CCN(Cc1nccs1)CC2)C1CCC1,0.588%
17,Fc1cnc(N2CCO[C@H]3CN(CC4CCCCC4)C[C@H]32)nc1,6.61%
18,O=C([C@H]1CCCO1)N1CCN(CCn2cccn2)c2ncccc2C1,-106%
19,Cc1cnc(CN2C[C@H]3CC(Oc4ccccc4)C[C@H]3C2)cn1 (stereo partly specified),-24.3%
